Laboratory results: article PMC2865690 (ChemMedChem, 2009)

Assays:
mGluR5 [1] = test: mGluR5 potentiation; type: cell-based; conditions: read-out: Potentiator EC50; at an EC20 concentration of glutamate; average of at least three determinations
In short: (§1)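 Calcium fluorescence recorded continuously on mGluR5. Test compound added alone at t = 4 s, then an EC20 concentration of glutamate added 140 s later. Agonism is read from the response to compound alone; potentiation from the response to EC20 glutamate. Full concentration-response curves, up to 30 μM, give EC50s.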

mGluR5 [2] = test: Fold-shift assay of the glutamate concentration-response curve; type: cell-based; conditions: 1 μM compound; leftward shift
mGluR5 [3] = test: mGluR5 allosteric agonist activity, compound alone without glutamate; type: cell-based
In short: as §1

[4] = cited from earlier work

## O=C(c1ccc(F)cc1)N1CCCC(c2nc(-c3ccc(F)cc3)no2)C1 (stereo not drawn) [16a]
mGluR5 [1]
  EC50: 1.68 ± 3.62 µM

## O=C(c1ccc(F)cc1)N1CCC[C@H](c2nc(-c3ccc(F)cc3)no2)C1 [ADX-47273]
mGluR5 [1]
  EC50: 0.168 ± 0.028 µM
mGluR5 [2]
  Fold shift of the glutamate CRC: 9 fold
mGluR5 [3]
  Allosteric agonist % Glu Max: 65%
mGluR5 [3]; read-out: Allosteric agonist EC50, absence of an EC20 of glutamate
  EC50: 9.5 µM

## N#Cc1cccc(C(=O)Nc2cc(-c3ccccc3)nn2-c2ccccc2)c1 [CDPPB]
[4]
  Solubility in most vehicles: poor solubility
